Experimental findings from article PMC3472134 (Bioorganic & medicinal chemistry letters, 2012) are described below.

In series [1] the target is T1, human recombinant HDAC8 (Homo sapiens, UniProt Q9BY41).
T1 sequence (Q9BY41 1-377): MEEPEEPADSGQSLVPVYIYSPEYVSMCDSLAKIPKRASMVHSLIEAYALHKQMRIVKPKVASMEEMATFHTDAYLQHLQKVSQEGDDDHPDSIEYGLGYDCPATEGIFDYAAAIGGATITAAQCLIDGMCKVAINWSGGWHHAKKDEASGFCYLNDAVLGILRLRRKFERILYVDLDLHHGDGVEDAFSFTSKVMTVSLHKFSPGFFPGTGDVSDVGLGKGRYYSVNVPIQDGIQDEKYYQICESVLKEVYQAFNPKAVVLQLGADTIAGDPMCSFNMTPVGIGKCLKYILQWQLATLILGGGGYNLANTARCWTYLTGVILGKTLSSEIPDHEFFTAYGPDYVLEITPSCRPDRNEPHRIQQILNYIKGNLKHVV
In words: HDAC8 inhibition, fluorogenic substrate Fluor de Lys. The format is biochemical.

The nature of another series: Solubility. The class given is physicochemical. The settings on record: remark on the photolabeling competition experiment.
The target of series [2] is T1, human recombinant HDAC8. The class given is binding. The note with it: denaturing conditions, excess of competitor (1f at 50 fold molar excess).
The target of a further series is recombinant human HDAC3 (Homo sapiens, UniProt O15379). In words: HDAC3 inhibition, fluorogenic substrate Boc-Lys. The format is biochemical.
Series [3] deals with nuclear class I HDACs (acetylation status of histone H4) in SH-SY5Y cells. In words: Western blot of acetylation of histone H4 in SH-SY5Y cells. The class given is cell-based. The note with it: 24 h treatment. The method in brief:
(§1)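 SH-SY5Y cells were seeded at 1.0 x 10^5 cells/well and grown to 80% confluence in 1:1 DMEM:OPTI-MEM with 10% FBS and antibiotics. They were exposed to vehicle or rising concentrations of test compound for 24 h at 37 °C, 5% CO2, then lysed in RIPA with protease/phosphatase inhibitors. 20 µg of total protein (BCA) went to SDS-PAGE/PVDF, probed overnight at 4 °C for acetyl-α-tubulin or acetyl-histone H4, with GAPDH; chemiluminescence imaged by CCD.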

Series [4] concerns cytoplasmic HDAC6 (acetylation status of α-tubulin) in SH-SY5Y cells. In words: Western blot of acetylation of α-tubulin in SH-SY5Y cells. The format is cell-based. The note with it: 24 h treatment. The procedure, abridged: as §1

pIC50: −log10 of the molar value. Entries after “also recorded” stand apart in the source; their conditions may differ.

Sequence of recombinant human HDAC3 (O15379 whole entry): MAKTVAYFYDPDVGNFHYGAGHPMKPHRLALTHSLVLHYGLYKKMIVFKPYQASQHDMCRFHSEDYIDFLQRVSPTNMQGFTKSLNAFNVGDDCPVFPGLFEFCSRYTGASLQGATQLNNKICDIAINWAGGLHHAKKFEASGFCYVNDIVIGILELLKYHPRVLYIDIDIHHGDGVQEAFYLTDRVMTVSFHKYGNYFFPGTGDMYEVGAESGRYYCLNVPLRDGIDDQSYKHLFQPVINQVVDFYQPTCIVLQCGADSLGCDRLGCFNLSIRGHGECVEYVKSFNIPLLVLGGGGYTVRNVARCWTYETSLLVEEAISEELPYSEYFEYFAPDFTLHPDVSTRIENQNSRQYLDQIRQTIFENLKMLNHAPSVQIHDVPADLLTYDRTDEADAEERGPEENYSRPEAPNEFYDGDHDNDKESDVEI
Sequence of recombinant human HDAC3 (Q9Y618 395-489 partner limits assumed): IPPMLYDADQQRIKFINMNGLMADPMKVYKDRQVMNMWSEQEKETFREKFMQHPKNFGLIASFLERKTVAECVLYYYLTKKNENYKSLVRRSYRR

Regarding `COC(=O)CCCCCCC(=O)Nc1ccc(OCc2ccccc2)cc1` [1e], on human recombinant HDAC8 [1], the pIC50 was < 4.18.

`COC(=O)CCCCCCC(=O)Nc1ccc(OCc2cc(C)cc(C)c2)cc1` [1f, 7-[4-(3,5-Dimethyl-benzyloxy)phenylcarbamoyl]heptanoic acid methyl ester]: the Solubility entry in “Solubility” is reported as “low solubility”. Further, the “Competition with probe 1b, effect on biotinylation of HDAC8” value (“Competition with probe 1b, effect” for short) at human recombinant HDAC8 [2] is “pronounced decrease in biotinylation”.

With `COc1cc(COc2ccc(NC(=O)CCCCCCC(=O)OCCN=[N+]=[N-])cc2)cc(N=[N+]=[N-])c1` [1h, 7-[4-(3-Azido-5-methoxybenzyloxy)phenylcarbamoyl]heptanoicacid-2-azidoethyl ester], the pIC50 on recombinant human HDAC3 was < 4.18.

As for `COc1cc(COc2ccc(NC(=O)CCCCCCC(=O)OCc3ccc(CN=[N+]=[N-])cc3)cc2)cc(N=[N+]=[N-])c1` [1i, 7-[4-(3-Azido-5-methoxybenzyloxy)phenylcarbamoyl]heptanoicacid-4-azidomethylbenzyl ester], the “Acetylation status of histone H4” value in series [3] is reported as “increase acetylation of H4”. Further, the “Deacetylation of α-tubulin” value in series [4] is “did not inhibit; also recorded: not α tubulin”. At recombinant human HDAC3, the pIC50 is < 4.18.

Turning to `COc1ccc(Cn2ccc3ccc(C(=O)NO)cc32)cc1` [PCI34051], the “Competition with probe 1b, effect” value at human recombinant HDAC8 [2] was “pronounced decrease in biotinylation”.

As for `CC(/C=C/C(=O)NO)=C\[C@@H](C)C(=O)c1ccc(N(C)C)cc1` [TSA, Trichostatin A], at human recombinant HDAC8 [2], the “Competition with probe 1b, effect” value was “pronounced decrease in biotinylation”.
